Assay [1] has as its target T1, Adrenergic receptor alpha-1 (Rattus norvegicus, UniProt P15823+P23944+P43140).
T1 sequence (P15823 whole entry): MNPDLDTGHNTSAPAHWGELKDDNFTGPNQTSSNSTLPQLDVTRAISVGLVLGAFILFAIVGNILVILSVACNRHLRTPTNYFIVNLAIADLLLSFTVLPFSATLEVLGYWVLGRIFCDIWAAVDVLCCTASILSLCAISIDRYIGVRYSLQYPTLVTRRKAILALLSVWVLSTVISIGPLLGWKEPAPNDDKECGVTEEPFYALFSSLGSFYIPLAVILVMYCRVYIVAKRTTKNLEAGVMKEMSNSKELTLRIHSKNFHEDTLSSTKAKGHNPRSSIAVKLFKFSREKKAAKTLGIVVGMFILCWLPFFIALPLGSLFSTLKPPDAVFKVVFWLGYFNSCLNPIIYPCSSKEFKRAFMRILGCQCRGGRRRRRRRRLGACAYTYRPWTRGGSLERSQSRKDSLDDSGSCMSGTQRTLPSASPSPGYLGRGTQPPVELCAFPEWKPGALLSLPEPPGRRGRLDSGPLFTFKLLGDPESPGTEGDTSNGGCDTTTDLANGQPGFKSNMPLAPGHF
T1 sequence (P23944 whole entry): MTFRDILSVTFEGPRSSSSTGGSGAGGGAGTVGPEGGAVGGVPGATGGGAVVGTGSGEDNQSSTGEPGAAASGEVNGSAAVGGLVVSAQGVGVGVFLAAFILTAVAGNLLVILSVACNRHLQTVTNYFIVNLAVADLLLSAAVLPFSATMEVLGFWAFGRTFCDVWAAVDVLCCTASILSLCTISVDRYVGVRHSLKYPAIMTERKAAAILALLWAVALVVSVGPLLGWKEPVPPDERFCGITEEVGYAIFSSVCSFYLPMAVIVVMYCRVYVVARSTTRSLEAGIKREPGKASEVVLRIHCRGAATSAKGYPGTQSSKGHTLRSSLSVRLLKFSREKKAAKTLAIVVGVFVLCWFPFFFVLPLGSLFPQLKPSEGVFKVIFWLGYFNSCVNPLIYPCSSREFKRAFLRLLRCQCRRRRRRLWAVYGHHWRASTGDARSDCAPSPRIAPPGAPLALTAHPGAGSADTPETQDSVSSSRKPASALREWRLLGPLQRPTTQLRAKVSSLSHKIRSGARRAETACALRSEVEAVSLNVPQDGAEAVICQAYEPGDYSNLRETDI
T1 sequence (P43140 whole entry): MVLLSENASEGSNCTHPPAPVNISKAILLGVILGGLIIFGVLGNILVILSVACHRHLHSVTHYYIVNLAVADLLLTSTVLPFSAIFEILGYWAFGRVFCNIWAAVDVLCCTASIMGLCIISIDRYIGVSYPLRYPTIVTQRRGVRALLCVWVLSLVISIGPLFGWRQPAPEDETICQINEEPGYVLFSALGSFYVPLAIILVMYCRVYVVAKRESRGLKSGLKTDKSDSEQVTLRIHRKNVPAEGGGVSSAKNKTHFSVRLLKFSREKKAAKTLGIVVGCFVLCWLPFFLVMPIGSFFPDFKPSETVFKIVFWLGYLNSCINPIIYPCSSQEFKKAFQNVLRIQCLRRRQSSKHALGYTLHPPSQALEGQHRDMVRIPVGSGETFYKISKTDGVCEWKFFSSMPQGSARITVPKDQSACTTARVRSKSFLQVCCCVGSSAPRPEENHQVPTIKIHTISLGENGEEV
Put plainly: Ability to block alpha-1 adrenergic receptor-mediated contractions of rat aorta. The format is functional. Summed up: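 Endothelium-denuded rat thoracic aorta rings (4–6 mm) in modified Krebs-Henseleit, 37 °C, 95% O2/5% CO2, with (R,S)-propranolol 1 μM. Resting force 20 mN. During 140 min equilibration, rings were stimulated twice with (R)-phenylephrine 100 nM. Two cumulative phenylephrine contraction curves were run, without and then with antagonist added 30 min before.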

Assay [2] addresses 5-hydroxytryptamine receptor 2A (Rattus norvegicus) (UniProt P14842). The following applies: Tail.
A short description of assay [3]: Specificity towards 5-HT2A receptor to that of alpha-1 adrenoceptor. The format is functional.
The target of assay [4] is 5-hydroxytryptamine receptor 2A (Rattus norvegicus) (UniProt P14842). Put plainly: Intrinsic activity towards 5-HT2A receptor of rat tail artery. The format is functional, tissue-based. Summed up: (§1)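 Endothelium-denuded rat caudal artery segments, resting force 5 mN, with prazosin 30 nM and cocaine 6 μM present. Two cumulative curves were run on each segment 60 min apart: first 5-HT, then the test agonist. pKP was taken from a Kenakin plot of equieffective 5-HT and agonist concentrations. Mean ± SEM from n segments, ≥2 animals.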

In assay [5] the target is T2, 5-hydroxytryptamine receptor 2A (Rattus norvegicus, UniProt P14842). Put plainly: Partial agonism at 5-HT2A receptor was evaluated in presence of ketanserin (3-10 nM) in isolated rat tail artery. The format is functional, tissue-based. The conditions noted are these: read-out: pA2 (converted). Summed up: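 Rat caudal artery, endothelium removed, with prazosin 30 nM and cocaine 6 μM present. A 5-HT curve was followed after 60 min by a cumulative agonist curve, with ketanserin 3 nM added 30 min beforehand. The rightward shift was compared with that in control segments run without ketanserin.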

For assay [6], the target named is 5-hydroxytryptamine receptor 2A (Rattus norvegicus) (UniProt P14842). Put plainly: Relative potency towards 5-HT2A receptor of rat tail artery. The format is functional, tissue-based. Summed up: as §1
Assay [7] has the same target. Put plainly: Effectiveness in blocking 5-HT2A receptor-mediated contractions of rat tail artery. The format is functional, tissue-based. Summed up: (§2)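 Endothelium-denuded rat ventral caudal artery segments (4–5 mm), isometric, resting force 5 mN. Segments were primed once with 5-HT 1 μM during 120 min equilibration. Prazosin 30 nM and cocaine 6 μM were present throughout. Two cumulative 5-HT curves were run 60 min apart, the second after 30–60 min with antagonist. pKP by Marano–Kaumann; pA2 by Schild or as apparent pA2. Mean ± SEM, n segments, ≥2 animals.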

Assay [8] has as its target T2, 5-hydroxytryptamine receptor 2A. Put plainly: Blocking 5-HT2A receptor-mediated contractions of rat tail artery. The format is functional, tissue-based. The following applies: read-out: pA2 (converted). Summed up:
as §2

A short description of assay [9]: Specificity of compound towards 5-HT2A receptor to that of 5-HT1B receptor. The format is functional.
Assay [10] deals with 5-hydroxytryptamine receptor 1B (Homo sapiens, UniProt P28222). Put plainly: Affinity of compound towards 5-hydroxytryptamine 1B receptor in isolated guinea-pig iliac artery. The format is functional, tissue-based, Cavia porcellus. The conditions noted are these: target entry is the homologue from another species; read-out: pA2 (converted). Summed up:
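Iliac artery segments (1–2 mm), resting force 5 mN. Krebs-Henseleit contained ketanserin 1 μM, mepyramine 0.3 μM, cimetidine 30 μM and cocaine 30 μM. […] Two 5-HT curves were run 80 min apart, the second after 45 min with compound.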

Assay [11] deals with T2, 5-hydroxytryptamine receptor 2A. Put plainly: Effectiveness of compound in blocking 5-hydroxytryptamine 2A receptor-mediated contractions of rat tail artery. The format is functional, tissue-based. The conditions noted are these: read-out: pA2 (converted). Summed up: as §2

Where “and” joins values, the source holds several entries; their conditions need not be identical. Equal entries are not always repeated.

5-hydroxytryptamine receptor 1B, sequence (P28222 whole entry): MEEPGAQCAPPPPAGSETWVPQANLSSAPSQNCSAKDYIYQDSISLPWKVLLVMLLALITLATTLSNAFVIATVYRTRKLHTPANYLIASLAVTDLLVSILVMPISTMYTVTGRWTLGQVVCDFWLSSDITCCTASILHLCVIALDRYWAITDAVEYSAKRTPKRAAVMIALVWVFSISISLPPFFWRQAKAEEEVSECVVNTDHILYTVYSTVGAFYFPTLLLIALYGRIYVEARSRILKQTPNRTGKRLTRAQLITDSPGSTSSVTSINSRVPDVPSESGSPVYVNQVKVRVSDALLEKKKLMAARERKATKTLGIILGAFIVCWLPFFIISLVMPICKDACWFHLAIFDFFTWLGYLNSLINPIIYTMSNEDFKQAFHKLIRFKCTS
5-hydroxytryptamine receptor 2A (Rattus norvegicus), sequence (P14842 whole entry): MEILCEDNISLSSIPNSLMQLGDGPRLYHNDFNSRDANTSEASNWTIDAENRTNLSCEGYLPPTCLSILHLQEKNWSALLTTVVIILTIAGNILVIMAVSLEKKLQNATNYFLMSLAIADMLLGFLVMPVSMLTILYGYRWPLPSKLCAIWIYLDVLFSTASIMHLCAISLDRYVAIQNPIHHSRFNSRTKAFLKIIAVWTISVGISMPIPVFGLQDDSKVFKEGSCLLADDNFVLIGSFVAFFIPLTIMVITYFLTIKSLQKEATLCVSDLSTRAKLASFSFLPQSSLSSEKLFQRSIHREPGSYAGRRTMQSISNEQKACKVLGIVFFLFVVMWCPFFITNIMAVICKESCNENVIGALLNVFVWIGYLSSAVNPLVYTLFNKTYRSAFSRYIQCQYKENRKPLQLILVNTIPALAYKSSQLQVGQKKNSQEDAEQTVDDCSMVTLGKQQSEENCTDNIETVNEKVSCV
T2 sequence (P14842 whole entry): as above

In assay [1], `CN1C[C@H](COC(=O)C2CCCCC2)C=C2c3cccc4[nH]cc(c34)C[C@H]21.O=C(O)/C=C\C(=O)O` gave a pA2 of 5.05. For the same compound, the figures for the pKp in assay [2] and in assay [7] were 6.88 and 6.92, respectively. The compound further registered a Specificity in assay [3] of 68. The Intrinsic activity in assay [4] stood at 0.18. For the same compound, the Kb in assay [5] was 0.661 nM. For the same compound, in assay [6], the Relative potency worked out at 49%.
As to `CN1C[C@H](COC(=O)C2CCCCCC2)C=C2c3cccc4[nH]cc(c34)C[C@H]21.O=C(O)/C=C\C(=O)O`, the pA2 in assay [1] amounted to 4.73. The same compound yielded a Specificity in assay [3] of 95. Further, the Intrinsic activity in assay [4] stood at 0.18. Also, in [5], the Kb was 0.776 nM. In assay [6], this compound returned a Relative potency of 14%. Moreover, in [7], the pKp is 6.71 and 6.35.
For the compound `CC(C)n1cc2c3c(cccc31)[C@H]1C=C(CO)CN(C)[C@@H]1C2.O=C(O)/C=C\C(=O)O`, the pA2 in assay [1] was 5.69. For the same compound, the Kb was 0.724 nM in [8] and 851 nM in assay [10]. For the same compound, the results for the Specificity in assay [3] and in assay [9] were 2820 and 1180, respectively.
Consider `CC(C)n1cc2c3c(cccc31)C1=C[C@@H](COC(=O)C3CCCCCC3)CN(C)[C@@H]1C2.O=C(O)/C=C\C(=O)O`, for which the Kb in assay [11] was 17.8 nM. In assay [1], this compound came in with a pA2 of 4.93. In assay [3], this compound came in with a Specificity of 661.
The compound `CC(C)n1cc2c3c(cccc31)C1=C[C@@H](CO)CN(C)[C@@H]1C2.O=C(O)/C=C\C(=O)O` gave a pA2 in [1] of 6.05. Further, the Kb in [8] is 0.708 nM; in assay [10] it was 209 nM. For the same compound, the values for the Specificity in [3] and in assay [9] were 1260 and 295, respectively.
In assay [1], `CN1C[C@H](COC(=O)C2CC2)C=C2c3cccc4[nH]cc(c34)C[C@H]21.O=C(O)/C=C\C(=O)O` had a pA2 of 6.66. The compound further came in with a Specificity in assay [3] of 55. In assay [4], the Intrinsic activity turned out to be 0.21. In addition, the Kb in [5] is 0.741 nM. The compound further yielded a Relative potency in assay [6] of 331%.
`CN1C[C@H](COC(=O)C2CCCC2)C=C2c3cccc4[nH]cc(c34)C[C@H]21.O=C(O)/C=C\C(=O)O` showed a pA2 in assay [1] of 5.32. Further, the Specificity in assay [3] came to 120. Further, the Intrinsic activity in [4] was found to be 0.11. For the same compound, the Kb in [5] is 0.741 nM. This compound also showed a Relative potency in assay [6] of 128%. For the same compound, the pKp in [7] was 7.4 and 7.27.
For the compound `CC(C)n1cc2c3c(cccc31)[C@H]1C[C@@H](COC(=O)C3CC3)CN(C)[C@@H]1C2.O=C(O)/C=C\C(=O)O`, in assay [11], the Kb is 6.03 nM. This compound also yielded a pA2 in assay [1] of 5.55. In addition, the Specificity in assay [3] came out at 468.
In assay [1], `CN1C[C@H](COC(=O)C2CCC2)C=C2c3cccc4[nH]cc(c34)C[C@H]21.O=C(O)/C=C\C(=O)O` yielded a pA2 of 5.52. For the same compound, the Specificity in assay [3] was found to be 174. In [4], this compound gave an Intrinsic activity of 0.13. Moreover, the Kb in [5] is 0.741 nM. This compound also came in with a Relative potency in [6] of 185%. Besides, in assay [7], the pKp is 7.76 and 7.36.
Compound `CC(C)n1cc2c3c(cccc31)[C@H]1C[C@@H](CO)CN(C)[C@@H]1C2.O=C(O)/C=C\C(=O)O` returned a pA2 in assay [1] of 6.12. Further, the Kb in assay [8] was 3.16 nM; in [10], 1860 nM. For the same compound, the Specificity in assay [3] came to 240; in assay [9] it was 589.
In the case of `CN1C[C@H](CO)C=C2c3cccc4[nH]cc(c34)C[C@H]21`, the Intrinsic activity in assay [4] was found to be 0.18. In addition, the Kb in assay [5] is 0.794 nM. The Relative potency in assay [6] is 74%. The same compound showed a pKp in assay [7] of 6.88.

One may read the pA2 as a measure of antagonist potency on a negative log scale. Read a low pA2 as a weaker antagonist.

The values are drawn from ChEMBL document CHEMBL1132168, “Cycloalkanecarboxylic esters derived from lysergol, dihydrolysergol-I, and elymoclavine as partial agonists and antagonists at rat 5-HT2A receptors: pharmacological evidence that the indolo[4,3-fg]quinoline system of the ergolines is responsible for high 5-HT2A receptor affinity” (J Med Chem, 1999).
